Test results taken from paper PMC2828537 (Pflugers Archiv : European journal of physiology, 2009).

Experiments:
Assay type in all cases: cell-based
HEK293 cells = assay: Fluo4 [Ca2+]i assay in parental HEK293 cells; details: 300 µM
Method in brief: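 Wild-type HEK293 cells in DMEM (4.5 mg/ml glucose, 10% heat-inactivated FBS, penicillin/streptomycin), plated on polyornithine-treated wells for 14–18 hrs. Loaded with Fluo4-AM (2 µM, 60 min, 37°C) in ECS with 2 mM probenecid, then washed. Test compound was given robotically at 300 µM final. Fluorescence was read on a plate reader at ex 494/em 525 nm, 0.67 Hz, 20–25°C.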

murine TRPV1 [1] = target: T1, murine TRPV1 (Mus musculus, UniProt Q704Y3); assay: Fura2 Ca2+ imaging of HEK293 cells transiently expressing TRPV1
Method in brief: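 Murine TRPV1 (pIRES2EGFP) was transiently expressed in HEK293 cells, which were seeded on polyornithine coverslips one day after transfection. After 16 hrs, cells were loaded with 2 µM Fura2-AM plus 0.05% Pluronic F-127 (60 min, 37°C). Transfected cells were identified by GFP (470 nm). Imaging used 340/380 nm excitation and 510 nm emission at 22°C. Capsaicin and test compound were perfused at final concentration. Maximal Fura2 ratio change reported, n = 3.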

murine TRPV1 [2] = target: T1, murine TRPV1; assay: Two-electrode voltage clamp of Xenopus oocytes expressing murine TRPV1; details: 100 µM FFA with 100 µM 2APB
Method in brief: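 Collagenase-defolliculated Xenopus oocytes (>1.5 mm) were injected with 5 ng cRNA and kept 2–5 days at 19°C in ND96. Two-electrode clamp used a nominally Ca²⁺-free bath (pH 7.4), holding −20 mV, a 20 ms step to −100 mV, then a 200 ms ramp to +100 mV each second, at 22°C.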

human TRPA1 = human TRPA1 (Homo sapiens, UniProt O75762); assay: Fluo4 [Ca2+]i assay in HEK-A1 cells
rat TRPA1 = rat TRPA1 (Rattus norvegicus, UniProt Q6RI86); assay: Two-electrode voltage clamp of Xenopus oocytes expressing rat TRPA1; details: for response to FFA and AITC together, % of that evoked by FFA alone: 30 µM FFA + 3 µM AITC; for current stimulated by FFA and CA together, % of that evoked by FFA: 30 µM FFA + 3 µM CA; for current with FFA at 14°C, % of that evoked by the same concentration at 22°C / increase of FFA-activated current by raising bath Ca2+ to 10 mM / decrease of FFA-activated current amplitude in BAPTA-injected oocytes: 30 µM FFA; for decrease of FFA-activated current amplitude in BAPTA-injected oocytes / EC50: nominally Ca2+-free bath; for decrease of FFA-activated current amplitude in BAPTA-injected oocytes: BAPTA ~2.5 mM
murine TRPV3 = target: T2, murine TRPV3 (Mus musculus, UniProt Q8K424); assay: Fluo4 [Ca2+]i assay in stable HEK293 TRPV3 cell line
T2 sequence (Q8K424 1-791): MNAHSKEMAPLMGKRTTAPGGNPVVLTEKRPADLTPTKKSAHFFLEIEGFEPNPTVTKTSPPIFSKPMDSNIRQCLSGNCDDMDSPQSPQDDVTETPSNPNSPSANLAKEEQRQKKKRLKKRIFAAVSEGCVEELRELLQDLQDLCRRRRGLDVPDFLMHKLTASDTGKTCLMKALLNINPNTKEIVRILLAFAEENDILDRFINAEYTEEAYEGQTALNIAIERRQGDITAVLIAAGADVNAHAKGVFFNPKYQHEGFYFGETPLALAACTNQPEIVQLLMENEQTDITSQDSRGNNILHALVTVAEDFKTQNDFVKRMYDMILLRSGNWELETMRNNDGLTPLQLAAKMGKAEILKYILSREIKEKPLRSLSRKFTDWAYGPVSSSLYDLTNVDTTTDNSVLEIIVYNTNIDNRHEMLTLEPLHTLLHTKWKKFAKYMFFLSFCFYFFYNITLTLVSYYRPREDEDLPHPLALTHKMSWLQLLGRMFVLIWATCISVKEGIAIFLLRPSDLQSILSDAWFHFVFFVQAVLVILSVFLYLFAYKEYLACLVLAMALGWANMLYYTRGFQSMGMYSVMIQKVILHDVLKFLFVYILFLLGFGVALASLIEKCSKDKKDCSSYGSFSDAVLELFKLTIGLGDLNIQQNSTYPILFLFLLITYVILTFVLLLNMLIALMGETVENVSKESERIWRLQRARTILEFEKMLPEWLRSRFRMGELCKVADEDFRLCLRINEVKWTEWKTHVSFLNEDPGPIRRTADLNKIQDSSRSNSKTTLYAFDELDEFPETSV
Method in brief: (§1)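 Stable HEK293 lines expressing murine TRPV3 (clonal) or TRPM8 (polyclonal), selected with 400 µg/ml G418. Seeded at ~100,000 cells/well on polyornithine-treated wells and grown 14–18 hrs. Loaded with 2 µM Fluo4-AM plus 0.05% Pluronic F-127 in ECS (pH 7.4) for 60 min at 37°C, with 2 mM probenecid throughout. Test compound and channel agonist added robotically. Fluorescence read at ex 494/em 525 nm, 0.67 Hz, 20–25°C. Maximal fluorescence change reported, n = 3.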

[3] = target: T3, human TRPA1 endogenously expressed in WI-38 fibroblasts (Homo sapiens, UniProt O75762); assay: Fluo4 [Ca2+]i assay in WI-38 fibroblasts
[4] = target: T3, human TRPA1 endogenously expressed in WI-38 fibroblasts; assay: Whole-cell recordings of WI-38 cells
Method in brief: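 WI-38 cells grown in MEM with 10% heat-inactivated FBS and penicillin/streptomycin at 37°C, 5% CO₂. Cells were detached with 0.05% trypsin plus 0.53 mM EDTA in Ca²⁺/Mg²⁺-free HBSS for 5–10 min, held at 37°C, then settled on polyornithine-coated coverslips for 3–5 min before perfusion. Whole-cell voltage clamp was sampled at 5 kHz, with 100 ms ramps from −100 to +100 mV (holding −60 mV) applied every 0.5 s.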

[5] = target: human TRPA1 Cys621Ser, Cys641Ser and Cys665Ser triple mutant (Homo sapiens, UniProt O75762, C621S/C641S/C665S); assay: Currents of human TRPA1 triple cysteine mutant; details: HH, unpublished results
murine TRPM8 = murine TRPM8 (Mus musculus, UniProt Q8R4D5); assay: Fluo4 [Ca2+]i assay in stable HEK293 TRPM8 cell line
Method in brief: as §1

[6] = high concentrations of FFA (30 to 300 µM)

Chain of murine TRPM8 (Q8R4D5 whole entry): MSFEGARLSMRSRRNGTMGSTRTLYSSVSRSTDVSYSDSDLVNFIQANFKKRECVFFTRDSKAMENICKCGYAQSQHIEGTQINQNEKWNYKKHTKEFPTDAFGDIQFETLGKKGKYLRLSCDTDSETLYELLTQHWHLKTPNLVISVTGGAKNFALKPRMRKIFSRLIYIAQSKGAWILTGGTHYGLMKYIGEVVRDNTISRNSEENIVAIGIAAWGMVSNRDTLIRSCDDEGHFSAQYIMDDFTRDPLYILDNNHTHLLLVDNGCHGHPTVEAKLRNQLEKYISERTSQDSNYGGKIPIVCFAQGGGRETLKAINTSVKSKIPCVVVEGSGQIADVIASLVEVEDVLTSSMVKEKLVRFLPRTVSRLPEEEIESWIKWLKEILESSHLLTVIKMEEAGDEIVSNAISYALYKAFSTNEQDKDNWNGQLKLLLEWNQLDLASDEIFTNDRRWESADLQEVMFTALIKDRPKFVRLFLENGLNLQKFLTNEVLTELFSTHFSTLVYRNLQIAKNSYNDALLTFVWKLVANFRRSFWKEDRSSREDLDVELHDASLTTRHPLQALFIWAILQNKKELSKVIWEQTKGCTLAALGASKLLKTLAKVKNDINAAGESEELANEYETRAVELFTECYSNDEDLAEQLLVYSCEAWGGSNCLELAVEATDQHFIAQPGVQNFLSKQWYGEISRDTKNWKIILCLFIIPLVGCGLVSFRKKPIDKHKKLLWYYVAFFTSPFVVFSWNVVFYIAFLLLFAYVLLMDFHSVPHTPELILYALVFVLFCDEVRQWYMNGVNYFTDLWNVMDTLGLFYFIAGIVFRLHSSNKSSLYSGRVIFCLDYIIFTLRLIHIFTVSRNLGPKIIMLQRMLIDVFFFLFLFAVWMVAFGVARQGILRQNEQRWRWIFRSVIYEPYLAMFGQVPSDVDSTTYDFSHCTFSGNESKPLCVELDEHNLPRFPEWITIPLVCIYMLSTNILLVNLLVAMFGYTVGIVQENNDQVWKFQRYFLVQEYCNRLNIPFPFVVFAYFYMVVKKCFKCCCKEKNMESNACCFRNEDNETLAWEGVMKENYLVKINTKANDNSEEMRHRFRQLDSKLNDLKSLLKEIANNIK
T3 sequence (O75762 whole entry): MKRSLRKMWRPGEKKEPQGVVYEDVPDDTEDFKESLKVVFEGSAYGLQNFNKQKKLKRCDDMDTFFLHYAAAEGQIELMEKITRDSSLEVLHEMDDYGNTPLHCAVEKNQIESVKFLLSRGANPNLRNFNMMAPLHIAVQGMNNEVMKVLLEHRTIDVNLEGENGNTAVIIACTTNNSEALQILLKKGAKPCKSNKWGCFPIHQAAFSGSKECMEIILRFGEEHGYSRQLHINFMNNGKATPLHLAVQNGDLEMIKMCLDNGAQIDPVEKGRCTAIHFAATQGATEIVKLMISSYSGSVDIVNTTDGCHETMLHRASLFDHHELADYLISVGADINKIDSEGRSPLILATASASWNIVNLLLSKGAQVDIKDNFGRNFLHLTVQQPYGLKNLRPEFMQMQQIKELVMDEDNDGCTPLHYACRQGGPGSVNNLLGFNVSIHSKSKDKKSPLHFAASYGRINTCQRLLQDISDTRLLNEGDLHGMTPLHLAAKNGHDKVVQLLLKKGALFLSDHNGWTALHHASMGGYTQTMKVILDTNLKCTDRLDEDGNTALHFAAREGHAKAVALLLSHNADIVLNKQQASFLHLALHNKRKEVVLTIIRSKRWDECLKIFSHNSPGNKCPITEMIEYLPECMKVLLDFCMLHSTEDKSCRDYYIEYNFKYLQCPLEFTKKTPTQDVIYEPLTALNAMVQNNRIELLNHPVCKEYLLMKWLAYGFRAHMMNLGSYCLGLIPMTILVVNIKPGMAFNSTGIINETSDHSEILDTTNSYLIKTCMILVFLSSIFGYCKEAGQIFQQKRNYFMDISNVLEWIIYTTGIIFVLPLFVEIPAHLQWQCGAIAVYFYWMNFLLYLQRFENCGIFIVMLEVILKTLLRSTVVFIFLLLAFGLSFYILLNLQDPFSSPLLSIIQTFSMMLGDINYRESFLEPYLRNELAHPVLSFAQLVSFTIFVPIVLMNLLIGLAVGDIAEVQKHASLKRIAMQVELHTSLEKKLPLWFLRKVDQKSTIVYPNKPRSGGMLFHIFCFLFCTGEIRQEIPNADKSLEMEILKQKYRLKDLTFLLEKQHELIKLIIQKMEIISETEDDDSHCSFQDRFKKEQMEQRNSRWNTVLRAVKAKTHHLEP
Chain of rat TRPA1 (Q6RI86 whole entry): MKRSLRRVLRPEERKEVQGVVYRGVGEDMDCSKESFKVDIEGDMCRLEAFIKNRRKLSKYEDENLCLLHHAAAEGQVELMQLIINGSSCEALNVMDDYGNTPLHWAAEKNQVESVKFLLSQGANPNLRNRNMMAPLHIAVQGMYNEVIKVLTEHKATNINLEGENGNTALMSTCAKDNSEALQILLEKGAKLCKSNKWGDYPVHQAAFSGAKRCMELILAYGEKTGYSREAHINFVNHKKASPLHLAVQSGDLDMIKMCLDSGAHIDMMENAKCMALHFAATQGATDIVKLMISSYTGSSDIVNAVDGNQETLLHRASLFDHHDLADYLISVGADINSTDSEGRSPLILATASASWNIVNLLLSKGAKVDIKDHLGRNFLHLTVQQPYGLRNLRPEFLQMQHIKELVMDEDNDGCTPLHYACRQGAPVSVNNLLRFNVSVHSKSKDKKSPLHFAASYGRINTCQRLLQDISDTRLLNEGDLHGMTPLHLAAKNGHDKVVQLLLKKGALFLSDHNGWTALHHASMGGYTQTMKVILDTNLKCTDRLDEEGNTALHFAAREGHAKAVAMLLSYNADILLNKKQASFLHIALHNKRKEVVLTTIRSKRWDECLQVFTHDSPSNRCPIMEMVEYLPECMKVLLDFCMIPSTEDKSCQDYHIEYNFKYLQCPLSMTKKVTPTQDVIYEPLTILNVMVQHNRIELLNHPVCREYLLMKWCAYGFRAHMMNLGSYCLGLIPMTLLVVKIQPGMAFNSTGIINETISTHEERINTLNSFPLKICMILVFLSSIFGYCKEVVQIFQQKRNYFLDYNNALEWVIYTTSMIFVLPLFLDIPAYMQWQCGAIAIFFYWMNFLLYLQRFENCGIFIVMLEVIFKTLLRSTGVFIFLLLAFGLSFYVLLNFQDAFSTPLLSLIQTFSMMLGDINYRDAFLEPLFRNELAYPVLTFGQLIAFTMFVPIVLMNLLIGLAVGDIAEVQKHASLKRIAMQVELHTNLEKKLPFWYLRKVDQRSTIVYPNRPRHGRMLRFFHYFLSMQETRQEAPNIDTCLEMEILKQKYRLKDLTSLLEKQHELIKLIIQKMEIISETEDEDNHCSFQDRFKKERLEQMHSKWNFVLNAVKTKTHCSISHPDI
T1 sequence (Q704Y3 whole entry, the tested form may be a part): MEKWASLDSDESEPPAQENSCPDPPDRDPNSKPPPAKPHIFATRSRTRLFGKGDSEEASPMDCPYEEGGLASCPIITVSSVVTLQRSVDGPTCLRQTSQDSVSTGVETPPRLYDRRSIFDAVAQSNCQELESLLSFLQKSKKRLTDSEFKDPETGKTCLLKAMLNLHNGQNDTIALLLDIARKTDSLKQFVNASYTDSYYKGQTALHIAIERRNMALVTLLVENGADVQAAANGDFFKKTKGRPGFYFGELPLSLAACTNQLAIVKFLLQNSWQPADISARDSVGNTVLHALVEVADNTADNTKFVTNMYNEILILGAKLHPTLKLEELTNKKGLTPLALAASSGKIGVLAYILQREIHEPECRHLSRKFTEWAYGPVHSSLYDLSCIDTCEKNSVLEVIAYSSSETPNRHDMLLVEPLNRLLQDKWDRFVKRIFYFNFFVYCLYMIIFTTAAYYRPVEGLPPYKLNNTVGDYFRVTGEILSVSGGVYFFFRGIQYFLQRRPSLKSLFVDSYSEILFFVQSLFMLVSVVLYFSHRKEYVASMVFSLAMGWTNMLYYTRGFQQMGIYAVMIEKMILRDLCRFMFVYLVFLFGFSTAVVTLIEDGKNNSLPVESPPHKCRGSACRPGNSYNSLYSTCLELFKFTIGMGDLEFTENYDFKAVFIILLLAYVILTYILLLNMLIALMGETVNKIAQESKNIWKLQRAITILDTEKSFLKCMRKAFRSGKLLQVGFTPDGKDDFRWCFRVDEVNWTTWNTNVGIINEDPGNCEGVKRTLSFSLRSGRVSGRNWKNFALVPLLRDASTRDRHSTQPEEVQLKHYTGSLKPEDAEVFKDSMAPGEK
Chain of human TRPA1 (O75762 whole entry): as the sequence (O75762 whole entry) above
Chain of human TRPA1 Cys621Ser, Cys641Ser and Cys665Ser triple mutant (O75762 whole entry C621S/C641S/C665S): as the sequence (O75762 whole entry) above, with C621S, C641S, C665S counted along it

O=C(O)c1ccccc1Nc1cccc(C(F)(F)F)c1 [FFA, flufenamic acid]
effect on Fluo4 fluorescence in HEK293 cells (HEK293 cells): little effect | increase in Fura2 ratio upon application (murine TRPV1 [1]; FFA from 3.7 to 100 µM): no significant increase | effect on [Ca2+]i increase elicited by the channel's agonist (murine TRPV1 [1]; [6]): inhibited | suppression of 2APB-activated current (murine TRPV1 [2]; +100 mV): 57% | suppression of 2APB-activated current (murine TRPV1 [2]; −100 mV): 75% | EC50 (human TRPA1): 57 ± 5 µM | nH (Hill coefficient) (human TRPA1; HEK-A1 cells): 1.6 ± 0.1 | threshold of activation (rat TRPA1): about 10 µM | response to FFA and AITC together, % of that evoked by FFA alone (rat TRPA1; +100 mV): 300 ± 52% | response to FFA and AITC together, % of that evoked by FFA alone (rat TRPA1; −100 mV): 350 ± 62% | current stimulated by FFA and CA together, % of that evoked by FFA (rat TRPA1; +100 mV): 223 ± 25% | current stimulated by FFA and CA together, % of that evoked by FFA (rat TRPA1; −100 mV): 234 ± 43% | current with FFA at 14°C, % of that evoked by the same concentration at 22°C (rat TRPA1; +100 mV): 226 ± 86% | current with FFA at 14°C, % of that evoked by the same concentration at 22°C (rat TRPA1; −100 mV): 315 ± 85% | increase of FFA-activated current by raising bath Ca2+ to 10 mM (rat TRPA1; +100 mV): 240 ± 39% | decrease of FFA-activated current amplitude in BAPTA-injected oocytes (rat TRPA1; +100 mV): ~ 44% | decrease of FFA-activated current amplitude in BAPTA-injected oocytes (rat TRPA1; −100 mV): ~ 33% | increase of FFA-activated current by raising bath Ca2+ to 10 mM (rat TRPA1; −100 mV): 309 ± 49% | Hill co-efficient at +100 mV (rat TRPA1; +100 mV): 2.2 ± 0.2 | EC50 (rat TRPA1; EC50 for current activation at +100 mV, +100 mV): 78 ± 4 µM | EC50 (rat TRPA1; EC50 for current activation at −100 mV, −100 mV): 147 ± 4 µM | Hill co-efficient at −100 mV (rat TRPA1; −100 mV): 2.2 ± 0.1 | increase in Fluo4 fluorescence upon application (murine TRPV3; FFA from 3.7 to 100 µM): no significant increase | effect on [Ca2+]i increase elicited by the channel's agonist (murine TRPV3; [6]): inhibited | agonist effect on Fluo4 fluorescence ([Ca2+]i) in WI-38 cells ([3]; 300 µM): increased the Fluo4 fluorescence | nH (Hill coefficient) ([3]; WI-38 cells): 1.3 ± 0.2 | Hill co-efficient at +100 mV ([4]; +100 mV): 1.7 ± 0.2 | EC50 ([4]; EC50 for FFA-evoked whole-cell currents at +100 mV, +100 mV): 44 ± 11 µM | EC50 ([4]; EC50 for FFA-evoked whole-cell currents at −100 mV, −100 mV): 55 ± 4 µM | Hill co-efficient at −100 mV ([4]; −100 mV): 2.4 ± 0.1 | concentration-response curve in triple cysteine mutant [5]: right-shifted | Fluo4 fluorescence change (murine TRPM8; 300 µM FFA): slow fluorescence increase | increase in Fluo4 fluorescence upon application (murine TRPM8; FFA from 3.7 to 100 µM): no significant increase | effect on [Ca2+]i increase elicited by the channel's agonist (murine TRPM8; [6]): inhibited
